# Measured values from ChEMBL document CHEMBL1150208, “Production of anti-tumor-promoting iridoid glucosides in Genipa americana and its cell cultures” (J Nat Prod, 1991).
# What was measured:
# Assay type in all cases: cell-based
# Raji [1] = test: Inhibition of TPA-induced EBV-early antigen activation in human Raji cells assessed as EA activation at 10 molar ratio after 48 hrs relative to TPA; conditions: human gammaherpesvirus 4
# Outline: (§1)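 EBV early antigen activation was induced in Raji cells with TPA (32 pmol) and n-butyrate. Test substance was dosed as a molar ratio to TPA in 0.25% phosphate buffer (pH 7.2) for 48 h. Activation is expressed as % of the TPA-only positive control (=100), reported as mean ± SD.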
# Raji [2] = test: Inhibition of TPA-induced EBV-early antigen activation in human Raji cells assessed as EA activation at 1000 molar ratio after 48 hrs relative to TPA; conditions: human gammaherpesvirus 4; outline: as §1
# Raji [3] = test: Inhibition of TPA-induced EBV-early antigen activation in human Raji cells assessed as EA activation at 100 molar ratio after 48 hrs relative to TPA; conditions: human gammaherpesvirus 4; outline: as §1
# [4] = Cytotoxicity against human Raji cells assessed as cell viability at 1000 molar ratio after 48 hrs by trypan blue assay; conditions: read-out: Activity
# Outline: (§2)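 Raji cells were treated together with TPA (32 pmol), n-butyrate and test substance in 0.25% phosphate buffer solution (pH 7.2). Dose is expressed as molar ratio to TPA. After 48 h, cells were stained with Trypan Blue and surviving cells were counted to give viability %.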
# Raji [5] = test: Inhibition of TPA-induced EBV-early antigen activation in human Raji cells assessed as EA activation at 500 molar ratio after 48 hrs relative to TPA; conditions: human gammaherpesvirus 4; outline: as §1
# [6] = Cytotoxicity against human Raji cells assessed as cell viability at 100 molar ratio after 48 hrs by trypan blue assay; conditions: read-out: Activity; outline: as §2
SMILES,EBV-EA activation (% of TPA control) (Raji [1]) [%],EA activation (% of TPA-only control) (Raji [2]) [%],EA activation relative to TPA control (Raji [3]) [%],"viability at 48 h, 1000 molar ratio [4] [%]",EA activation (% of TPA control) (Raji [5]) [%],"viability at 48 h, 100 molar ratio [6] [%]"
O=C(O)C1=CO[C@@H](O[C@@H]2O[C@H](CO)[C@@H](O)[C@H](O)[C@H]2O)[C@@H]2C(CO)=CC[C@H]12 [GENIPOSIDIC ACID],100,34.8,91.8,80,80.5,
O=CC1=CO[C@@H](O[C@@H]2O[C@H](CO)[C@@H](O)[C@H](O)[C@H]2O)[C@@H]2C(CO)=CC[C@H]12 [TARENNOSIDE],100,30.5,88.1,80,72.8,
COC(=O)C1=CO[C@@H](O[C@@H]2O[C@H](CO)[C@@H](O)[C@H](O)[C@H]2O)[C@@H]2C(CO)=CC[C@H]12 [GENIPOSIDE],100,62.4,100,80,91,
CC1=C(/C=C/C(C)=C/C=C/C(C)=C/C(=O)O)C(C)(C)CCC1 [TRETINOIN],,30,67,10,,40
COC(=O)C1=CO[C@@H](O[C@@H]2O[C@H](CO)[C@@H](O)[C@H](O)[C@H]2O)[C@H]2[C@@H]1C=C[C@@]2(O)CO [GARDENOSIDE],100,92.6,100,80,100,
COC(=O)C1=CO[C@@H](O)[C@@H]2C(CO)=CC[C@H]12 [GENIPIN],100,11.5,64.2,80,44.2,
